# What was measured:
# [1] = biological target: T1, Protein-glutamine gamma-glutamyltransferase K (Homo sapiens) (UniProt P22735); assay: Inhibition of human transglutaminase 1 using ((benzyloxy)carbonyl)-L-glutaminyl-L-serine peptide substrate assessed as Kinh/Ki ratio by GDH coupled assay
# T1 sequence (whole entry): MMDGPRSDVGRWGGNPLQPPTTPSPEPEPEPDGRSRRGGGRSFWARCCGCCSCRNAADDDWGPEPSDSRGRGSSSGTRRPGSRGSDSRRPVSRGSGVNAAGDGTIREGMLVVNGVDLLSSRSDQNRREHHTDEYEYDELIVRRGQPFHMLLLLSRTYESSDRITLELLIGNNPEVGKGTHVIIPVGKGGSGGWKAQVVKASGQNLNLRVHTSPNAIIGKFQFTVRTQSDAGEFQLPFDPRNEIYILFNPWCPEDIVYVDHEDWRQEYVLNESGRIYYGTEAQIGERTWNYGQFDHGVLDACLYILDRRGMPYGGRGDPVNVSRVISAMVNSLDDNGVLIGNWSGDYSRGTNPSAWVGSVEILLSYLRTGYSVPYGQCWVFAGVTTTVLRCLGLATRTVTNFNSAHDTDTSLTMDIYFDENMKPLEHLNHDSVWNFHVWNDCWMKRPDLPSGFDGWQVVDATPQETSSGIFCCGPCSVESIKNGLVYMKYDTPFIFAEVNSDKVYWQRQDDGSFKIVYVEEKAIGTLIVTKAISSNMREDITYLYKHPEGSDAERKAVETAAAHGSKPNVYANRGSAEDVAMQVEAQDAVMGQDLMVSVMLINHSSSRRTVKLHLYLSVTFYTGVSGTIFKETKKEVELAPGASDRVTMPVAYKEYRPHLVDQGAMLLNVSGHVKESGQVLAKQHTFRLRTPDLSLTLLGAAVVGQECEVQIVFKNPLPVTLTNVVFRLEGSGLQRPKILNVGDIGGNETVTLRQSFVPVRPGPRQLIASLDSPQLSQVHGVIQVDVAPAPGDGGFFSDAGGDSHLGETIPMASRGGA
# In short: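 Recombinant His-tagged human TG1 from E. coli Rosetta 2 pLysS, final ~0.37 μM, in 200 mM MOPS pH 7.2, 5 mM CaCl2, 10 mM α-ketoglutarate, 300 μM NADH, 36 U/mL GDH. Z-Gln-Ser at 20/40 mM. Inhibitors typically at 100/33.3/11.1/3.7 μM (1% DMSO), added after ≥5 min enzyme pre-equilibration. NADH loss read at 340 nm; progress curves fitted to exponential decay, kinh/Ki from irreversible model.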
# [2] = biological target: T2, Protein-glutamine gamma-glutamyltransferase 2 (Mus musculus) (UniProt P21981); assay: Inhibition of mouse transglutaminase 2 using ((benzyloxy)carbony l)-L-glutaminylglycine peptide substrate assessed as Kinh/Ki ratio by GDH coupled assay
# T2 sequence (whole entry): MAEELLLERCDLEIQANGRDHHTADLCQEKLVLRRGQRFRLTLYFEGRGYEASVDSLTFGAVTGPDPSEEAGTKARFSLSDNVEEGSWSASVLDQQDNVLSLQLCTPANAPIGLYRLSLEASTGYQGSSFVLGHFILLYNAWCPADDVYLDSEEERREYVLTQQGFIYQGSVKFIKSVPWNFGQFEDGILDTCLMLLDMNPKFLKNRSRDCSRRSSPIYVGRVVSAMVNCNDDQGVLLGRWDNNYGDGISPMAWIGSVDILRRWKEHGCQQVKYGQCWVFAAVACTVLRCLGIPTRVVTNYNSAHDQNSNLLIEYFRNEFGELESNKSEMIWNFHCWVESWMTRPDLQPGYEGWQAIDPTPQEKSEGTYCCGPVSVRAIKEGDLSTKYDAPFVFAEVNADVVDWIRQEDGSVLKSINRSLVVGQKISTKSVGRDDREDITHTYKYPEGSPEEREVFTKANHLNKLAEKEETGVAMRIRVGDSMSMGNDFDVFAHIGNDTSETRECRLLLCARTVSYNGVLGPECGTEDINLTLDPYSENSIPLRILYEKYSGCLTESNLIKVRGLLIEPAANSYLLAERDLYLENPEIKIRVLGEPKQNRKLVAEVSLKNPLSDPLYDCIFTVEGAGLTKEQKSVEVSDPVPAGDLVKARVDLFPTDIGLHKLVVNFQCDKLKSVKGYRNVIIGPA
# In short: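 Human TG2 (V224G variant) or codon-optimized murine TG2, E. coli-expressed, final ~0.34 and 0.22 μM respectively. Buffer: 200 mM MOPS pH 7.2, 5 mM CaCl2, 10 mM α-ketoglutarate, 300 μM NADH, 36 U/mL bovine GDH. Z-Gln-Gly at 10/20 mM. Inhibitors typically at 100/33.3/11.1/3.7 μM, 1% DMSO, added after ≥5 min pre-equilibration. A340 progress curves fitted to exponential decay; kinh/Ki from irreversible inhibition model.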
# [3] = Half life in CD-1 mouse at 50 mg/kg, po; type: ADME, organism-based; design: dose 50 mg/kg, route oral; conditions: in vivo
# In short: (§1)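 Male CD-1 mice (6−8 weeks, cohorts of five) fasted ~6 h, then gavaged (10 μL/g) with inhibitor mixtures at 50 mg/kg each compound. Vehicle: 25 mg/mL per compound in 1 M HCl/10% Tween-80/25% ethanol, diluted 5-fold into 0.94% methylcellulose in 250 mM trisodium citrate. Blood sampled at 5, 20 (saphenous) and 60 min (cardiac). Plasma quantified by LC-MS (ESI-QTOF) against standard curves.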
# [4] = Plasma concentration in CD-1 mouse at 50 mg/kg, po after 20 mins; type: ADME, organism-based; design: dose 50 mg/kg, route oral; in short: as §1
# [5] = Plasma concentration in CD-1 mouse at 50 mg/kg, po after 5 mins; type: ADME, organism-based; design: dose 50 mg/kg, route oral; in short: as §1
Structure (SMILES),Ratio [1],Ratio [2],half-life [3] [min],concentration at 20 min [4] [ng/mL],concentration at 5 min [5] [ng/mL]
O=C(NC[C@@H]1CC(Br)=NO1)[C@@H]1C[C@@H](c2ccccc2)CN1C(=O)OCc1cnc2ccccc2c1,66.3,1.5,15,–,–
O=C(N[C@@H]1C[C@@H](C(=O)NC[C@@H]2CC(Br)=NO2)N(C(=O)OCc2cnc3ccccc3c2)C1)c1cccnc1,20,0.68,15,–,–
O=C(NC[C@@H]1CC(Br)=NO1)[C@@H]1C[C@@H](O)CN1C(=O)OCc1cnc2ccccc2c1,4.8,0.5,15,–,–
O=C(NC[C@@H]1CC(Br)=NO1)[C@@H]1C[C@@H](OCc2ccccc2)CN1C(=O)OCc1cnc2ccccc2c1,5.8,0.5,15,–,–
O=C(N[C@@H]1C[C@@H](C(=O)NC[C@@H]2CC(Br)=NO2)N(C(=O)OCc2cnc3ccccc3c2)C1)c1ccc(O)cc1,31.3,1.3,15,–,–

# The remaining lines, values ahead:
Ratio [1],Ratio [2],half-life [3] [min],concentration at 20 min [4] [ng/mL],concentration at 5 min [5] [ng/mL],Structure (SMILES)
6,0.43,15,2100,2900,O=C(NC[C@@H]1CC(Br)=NO1)[C@@H]1C[C@H](F)CN1C(=O)OCc1cnc2ccccc2c1
90.7,1.4,15,–,–,O=C(NC[C@@H]1CC(Br)=NO1)[C@@H]1C[C@@H](c2ccc(O)cc2)CN1C(=O)OCc1cnc2ccccc2c1
13.2,0.5,15,1200,2100,O=C(NC[C@@H]1CC(Br)=NO1)[C@@H]1CCCN1C(=O)OCc1cnc2ccccc2c1

# From ChEMBL document CHEMBL3351998, “Discovery of potent and specific dihydroisoxazole inhibitors of human transglutaminase 2” (J Med Chem, 2014)
